Measurements taken from ChEMBL document CHEMBL1142894, “Preparation of 5-aryl-3-alkylthio-l,2,4-triazoles and corresponding sulfones with antiinflammatory-analgesic activity” (Bioorg Med Chem, 2007).
Calls of active or inactive are those of the source. The calls are words filed in the database; no cut-off is given here.

Tests used:
Mus musculus [1] = experiment: Inhibition of carrageenan-induced paw edema in Swiss albino mouse at 50 mg/kg, po after 360 mins relative to control; type: functional; conditions: 6 h
Summary of the method: (§1)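 Mice, n = 6 per group. Test agent given orally as a suspension in 0.5% sodium CMC in distilled water; controls received vehicle only. Afterwards, 0.5 mg/25 ll carrageenan in saline (154 mM NaCl) injected subplantar into the right hind paw, saline into the left. Right-minus-left footpad thickness measured by dial gauge caliper every 90 min for 6 h. Inhibition is relative to vehicle-control group means.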

Mus musculus [2] = experiment: Inhibition of p-benzoquinone-induced writhing in Swiss albino mouse at 50 mg/kg, po relative to control; type: functional
Summary of the method: (§2)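 Mice, n = 6 per group, dosed orally with a suspension in 0.5% sodium CMC. 60 min later, 0.1 ml/10 g of 2.5% […] p-benzoquinone in distilled water given ip. Abdominal writhes counted per animal for 15 min, starting 5 min after injection. Expressed as % change in mean writhing count versus vehicle controls.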

Mus musculus [3] = experiment: Inhibition of carrageenan-induced paw edema in Swiss albino mouse at 100 mg/kg, po after 360 mins relative to control; type: functional; conditions: 6 h
Summary of the method: (§3)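 Oral dosing in 0.5% CMC; vehicle to controls. Then carrageenan (0.5 mg/25 ll, freshly suspended in 154 mM saline) injected into the right hind paw subplantar tissue; saline into the left paw. Right-left footpad thickness difference measured by dial gauge calliper every 90 min over 6 h. Inhibition % is relative to vehicle control. n = 6; mean ± SEM.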

Mus musculus [4] = experiment: Inhibition of carrageenan-induced paw edema in Swiss albino mouse at 50 mg/kg, po after 270 mins relative to control; type: functional; conditions: 4.5 h; summary of the method: as §1
Mus musculus [5] = experiment: Inhibition of carrageenan-induced paw edema in Swiss albino mouse at 100 mg/kg, po after 180 mins relative to control; type: functional; conditions: 3 h; summary of the method: as §3
Mus musculus [6] = experiment: Inhibition of carrageenan-induced paw edema in Swiss albino mouse at 50 mg/kg, po after 180 mins relative to control; type: functional; conditions: 3 h; summary of the method: as §3
Mus musculus [7] = experiment: Analgesic activity against p-benzoquinone-induced abdominal constriction in Swiss albino mouse assessed as number of writhings at 100 mg/kg, po; type: functional, Abdomen
Summary of the method: (§4)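 Test samples given orally in 0.5% CMC; vehicle to controls. 60 min later, 2.5% (v/v) p-benzoquinone in distilled water, 0.1 ml/10 g, given i.p. Mice housed singly; writhes counted for 15 min starting 5 min after injection. Activity is % change from vehicle controls. n = 6; mean ± SEM.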

Mus musculus [8] = experiment: Antiinflammatory activity against carrageenan-induced paw edema in Swiss albino mouse assessed as swelling thickness at 100 mg/kg, po after 270 mins; type: functional; summary of the method: as §3
Mus musculus [9] = experiment: Antiinflammatory activity against carrageenan-induced paw edema in Swiss albino mouse assessed as swelling thickness at 50 mg/kg, po after 270 mins; type: functional; summary of the method: as §3
Mus musculus [10] = experiment: Acute toxicity in Swiss albino mouse assessed as lethal effect at 50 mg/kg/day, po after 72 hrs; type: organism-based; design: route oral; conditions: in vivo
Summary of the method: (§5)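 Oral single dose suspended in 0.5% carboxymethylcellulose, given after a 24 h fast; food and water returned 1 h after dosing. Vehicle-only controls. Mice observed at 1 h, then once daily for 72 h, for toxic signs and mortality.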

Mus musculus [11] = experiment: Analgesic activity against p-benzoquinone-induced abdominal constriction in Swiss albino mouse assessed as number of writhings at 200 mg/kg, po; type: functional, Abdomen; summary of the method: as §4
Mus musculus [12] = experiment: Antiinflammatory activity against carrageenan-induced paw edema in Swiss albino mouse assessed as swelling thickness at 50 mg/kg, po after 180 mins; type: functional; summary of the method: as §3
Mus musculus [13] = experiment: Antiinflammatory activity against carrageenan-induced paw edema in Swiss albino mouse assessed as swelling thickness at 200 mg/kg, po after 90 mins; type: functional; summary of the method: as §3
Mus musculus [14] = experiment: Inhibition of carrageenan-induced paw edema in Swiss albino mouse at 50 mg/kg, po after 90 mins relative to control; type: functional; conditions: 1.5 h; summary of the method: as §1
Mus musculus [15] = experiment: Antiinflammatory activity against carrageenan-induced paw edema in Swiss albino mouse assessed as swelling thickness at 100 mg/kg, po after 360 mins; type: functional; summary of the method: as §3
Mus musculus [16] = experiment: Antiinflammatory activity against carrageenan-induced paw edema in Swiss albino mouse assessed as swelling thickness at 50 mg/kg, po after 90 mins; type: functional; summary of the method: as §3
Mus musculus [17] = experiment: Inhibition of carrageenan-induced paw edema in Swiss albino mouse at 25 mg/kg, po after 180 mins relative to control; type: functional; conditions: 3 h; summary of the method: as §3
Mus musculus [18] = experiment: Acute toxicity in Swiss albino mouse assessed as lethal effect at 200 mg/kg/day, po after 72 hrs; type: organism-based; design: route oral; conditions: in vivo; summary of the method: as §5
Mus musculus [19] = experiment: Analgesic activity against p-benzoquinone-induced abdominal constriction in Swiss albino mouse assessed as number of writhings at 50 mg/kg, po; type: functional, Abdomen; summary of the method: as §4
Mus musculus [20] = experiment: Antiinflammatory activity against carrageenan-induced paw edema in Swiss albino mouse assessed as swelling thickness at 25 mg/kg, po after 270 mins; type: functional; summary of the method: as §3
Mus musculus [21] = experiment: Antiinflammatory activity against carrageenan-induced paw edema in Swiss albino mouse assessed as swelling thickness at 25 mg/kg, po after 90 mins; type: functional; summary of the method: as §3
Mus musculus [22] = experiment: Analgesic activity against p-benzoquinone-induced abdominal constriction in Swiss albino mouse assessed as number of writhings at 25 mg/kg, po; type: functional, Abdomen; summary of the method: as §4
Mus musculus [23] = experiment: Inhibition of p-benzoquinone-induced writhing in Swiss albino mouse at 25 mg/kg, po relative to control; type: functional; summary of the method: as §2
Mus musculus [24] = experiment: Inhibition of carrageenan-induced paw edema in Swiss albino mouse at 25 mg/kg, po after 270 mins relative to control; type: functional; conditions: 4.5 h; summary of the method: as §3
Mus musculus [25] = experiment: Inhibition of carrageenan-induced paw edema in Swiss albino mouse at 200 mg/kg, po after 180 mins relative to control; type: functional; conditions: 3 h; summary of the method: as §3
Mus musculus [26] = experiment: Inhibition of carrageenan-induced paw edema in Swiss albino mouse at 100 mg/kg, po after 90 mins relative to control; type: functional; conditions: 1.5 h; summary of the method: as §3
Mus musculus [27] = experiment: Antiinflammatory activity against carrageenan-induced paw edema in Swiss albino mouse assessed as swelling thickness at 200 mg/kg, po after 270 mins; type: functional; summary of the method: as §3
Mus musculus [28] = experiment: Inhibition of carrageenan-induced paw edema in Swiss albino mouse at 100 mg/kg, po after 270 mins relative to control; type: functional; conditions: 4.5 h; summary of the method: as §3
Mus musculus [29] = experiment: Acute toxicity in Swiss albino mouse assessed as lethal effect at 25 mg/kg/day, po after 72 hrs; type: organism-based; design: route oral; conditions: in vivo; summary of the method: as §5
Mus musculus [30] = experiment: Antiinflammatory activity against carrageenan-induced paw edema in Swiss albino mouse assessed as swelling thickness at 25 mg/kg, po after 180 mins; type: functional; summary of the method: as §3
Mus musculus [31] = experiment: Antiinflammatory activity against carrageenan-induced paw edema in Swiss albino mouse assessed as swelling thickness at 200 mg/kg, po after 360 mins; type: functional; summary of the method: as §3
Mus musculus [32] = experiment: Gastric-ulcerogenic effect in Swiss albino mouse assessed as lesions at 100 mg/kg, po; type: functional, organism-based; design: dose 100 mg/kg
Summary of the method: (§6)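 Mice killed under deep ether anesthesia 3 h after the writhing test; the oral dose in 0.5% CMC was the one used in that test. Stomachs removed, opened along the great curvature and examined under a dissecting microscope for lesions or bleeding. Reported as ratio of ulceration; n = 6.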

Mus musculus [33] = experiment: Inhibition of carrageenan-induced paw edema in Swiss albino mouse at 200 mg/kg, po after 90 mins relative to control; type: functional; conditions: 1.5 h; summary of the method: as §3
Mus musculus [34] = experiment: Inhibition of p-benzoquinone-induced writhing in Swiss albino mouse at 200 mg/kg, po relative to control; type: functional; summary of the method: as §2
Mus musculus [35] = experiment: Antiinflammatory activity against carrageenan-induced paw edema in Swiss albino mouse assessed as swelling thickness at 100 mg/kg, po after 180 mins; type: functional; summary of the method: as §3
Mus musculus [36] = experiment: Gastric-ulcerogenic effect in Swiss albino mouse assessed as lesions at 50 mg/kg, po; type: functional, organism-based; design: dose 50 mg/kg; summary of the method: as §6
Mus musculus [37] = experiment: Antiinflammatory activity against carrageenan-induced paw edema in Swiss albino mouse assessed as swelling thickness at 100 mg/kg, po after 90 mins; type: functional; summary of the method: as §3
Mus musculus [38] = experiment: Antiinflammatory activity against carrageenan-induced paw edema in Swiss albino mouse assessed as swelling thickness at 200 mg/kg, po after 180 mins; type: functional; summary of the method: as §3
Mus musculus [39] = experiment: Inhibition of carrageenan-induced paw edema in Swiss albino mouse at 200 mg/kg, po after 270 mins relative to control; type: functional; conditions: 4.5 h; summary of the method: as §3
Mus musculus [40] = experiment: Inhibition of p-benzoquinone-induced writhing in Swiss albino mouse at 100 mg/kg, po relative to control; type: functional; summary of the method: as §2
Mus musculus [41] = experiment: Inhibition of carrageenan-induced paw edema in Swiss albino mouse at 200 mg/kg, po after 360 mins relative to control; type: functional; conditions: 6 h; summary of the method: as §3
Mus musculus [42] = experiment: Inhibition of carrageenan-induced paw edema in Swiss albino mouse at 25 mg/kg, po after 360 mins relative to control; type: functional; conditions: 6 h; summary of the method: as §3
Mus musculus [43] = experiment: Antiinflammatory activity against carrageenan-induced paw edema in Swiss albino mouse assessed as swelling thickness at 25 mg/kg, po after 360 mins; type: functional; summary of the method: as §3
Mus musculus [44] = experiment: Inhibition of carrageenan-induced paw edema in Swiss albino mouse at 25 mg/kg, po after 90 mins relative to control; type: functional; conditions: 1.5 h; summary of the method: as §3
Mus musculus [45] = experiment: Gastric-ulcerogenic effect in Swiss albino mouse assessed as lesions at 25 mg/kg, po; type: functional, organism-based; design: dose 25 mg/kg; summary of the method: as §6
Mus musculus [46] = experiment: Antiinflammatory activity against carrageenan-induced paw edema in Swiss albino mouse assessed as swelling thickness at 50 mg/kg, po after 360 mins; type: functional; summary of the method: as §3
Mus musculus [47] = experiment: Acute toxicity in Swiss albino mouse assessed as lethal effect at 100 mg/kg/day, po after 72 hrs; type: organism-based; design: route oral; conditions: in vivo; summary of the method: as §5

## CCS(=O)(=O)c1nc(-c2ccccc2)n[nH]1
Mus musculus [1]
  inhibition in vivo at 50 mg/kg: 38.6%
Mus musculus [2]
  inhibition in vivo at 50 mg/kg: 48.1%
Mus musculus [3]
  inhibition in vivo at 100 mg/kg: 36.8%
Mus musculus [4]
  inhibition in vivo at 50 mg/kg: 31.2%
Mus musculus [5]
  inhibition in vivo at 100 mg/kg: 31.7%
Mus musculus [6]
  inhibition in vivo at 50 mg/kg: 30.5%
Mus musculus [7]
  Activity: 27.5
Mus musculus [8]
  Activity: 39.2 10^-2mm
Mus musculus [9]
  Activity: 44.6 10^-2mm
Mus musculus [10]
  Activity: Non-toxic
Mus musculus [11]
  Activity: 48.5
Mus musculus [12]
  Activity: 41.3 10^-2mm
Mus musculus [13]
  Activity: 47.9 10^-2mm
Mus musculus [14]
  inhibition in vivo at 50 mg/kg: 26.3%
Mus musculus [15]
  Activity: 43.5 10^-2mm
Mus musculus [16]
  Activity: 39.2 10^-2mm
Mus musculus [17]
  inhibition in vivo at 25 mg/kg: 7.7%
Mus musculus [18]
  Activity: Non-toxic
Mus musculus [19]
  Activity: 26.7
Mus musculus [20]
  Activity: 58.1 10^-2mm
Mus musculus [21]
  Activity: 48.6 10^-2mm
Mus musculus [22]
  Activity: 38.2
Mus musculus [23]
  inhibition in vivo at 25 mg/kg: 25.7%
Mus musculus [24]
  inhibition in vivo at 25 mg/kg: 10.3%
Mus musculus [25]
  inhibition in vivo at 200 mg/kg: 11.9%
Mus musculus [26]
  inhibition in vivo at 100 mg/kg: 25.9%
Mus musculus [27]
  Activity: 57.6 10^-2mm
Mus musculus [28]
  inhibition in vivo at 100 mg/kg: 33.3%
Mus musculus [29]
  Activity: Non-toxic
Mus musculus [30]
  Activity: 54.9 10^-2mm
Mus musculus [31]
  Activity: 65.2 10^-2mm
Mus musculus [32]
  Activity: Active
Mus musculus [33]
  inhibition in vivo at 200 mg/kg: 9.9%
Mus musculus [34]
  inhibition in vivo at 200 mg/kg: 5.6%
Mus musculus [35]
  Activity: 35.2 10^-2mm
Mus musculus [36]
  Activity: Active
Mus musculus [37]
  Activity: 33.2 10^-2mm
Mus musculus [38]
  Activity: 52.3 10^-2mm
Mus musculus [39]
  inhibition in vivo at 200 mg/kg: 11.1%
Mus musculus [40]
  inhibition in vivo at 100 mg/kg: 41.9%
Mus musculus [41]
  inhibition in vivo at 200 mg/kg: 9.4%
Mus musculus [42]
  inhibition in vivo at 25 mg/kg: 13.3%
Mus musculus [43]
  Activity: 62.4 10^-2mm
Mus musculus [44]
  inhibition in vivo at 25 mg/kg: 8.6%
Mus musculus [45]
  Activity: Active
Mus musculus [46]
  Activity: 44.2 10^-2mm
Mus musculus [47]
  Activity: Non-toxic
